Screening results: PubChem, several laboratories
HSF1 inh – HSF1 inhibitors in luciferase reporter cells, primary screen, cell-based, NIH3T3, luminescence | NIH3T3-HGL HSE-luciferase, MG132-induced, luminescence 8 h; stronger effect = lower value | activity change, negative = inhibition, % at 7.5 µM (by protocol) | actives 0.77% (n = 300,000) | AID 2098, 2009;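 active = more than half of replicate wells show activity change below -50%, luminescence cut by over half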;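 also: luciferase reports HSF-1 transcriptional activity via heat shock element; 0% = median of DMSO wells and -100% = zero luminescence signal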
L major viab – Leishmania major promastigote growth inhibition, primary screen; AID 1063, 2008; Leishmania major promastigotes, resazurin fluorescence viability; inhibition, % at 10 µM; actives 9% (n = 200,000); in the data active = inhibition above about 50%;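 also: promastigotes grown with compound for 44 hours at 28 °C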
HSF-1 act – HSF-1 activators, primary screen, NIH3T3-HGL cells, MG132 stress, luminescence, single point | NIH3T3-HGL HSF-1 luciferase reporter, 8 h; 100% = twice DMSO control signal | activation, % at 9 µM | actives 1.7% (n = 300,000) | AID 504408, 2011;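 active = mean replicate activation of at least 50% with a set share of replicates each reaching 50%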;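 also: 0% = median of the neutral control wells and 100% = twice that signal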
T cruzi inh – inhibitors of intracellular T. cruzi growth, primary screen, luminescence, NIH3T3 host cells. T. cruzi beta-gal in NIH3T3, 90 h. inhibition, % (test concentration not listed). actives 1.4% (n = 300,000). AID 1885, 2009;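 active = mean inhibition across valid replicates above about 55%, limit read from the data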;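 also: signal also drops with host cell toxicity which is not excluded here; 0% = plate median of DMSO wells and 100% = zero luminescence signal; higher percent means less beta-gal luminescence so fewer parasites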
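Test system: β-gal T. cruzi (Tulahuen C4) inside NIH/3T3 cells / Quantity: 5,000 cells/well / Measured by: luminescence from GalScreen with 0.05% NP40, read after 60 min / Medium: DMEM plus 2% FBS / Measure: parasite load inhibition, % / Reagent: Tulahuen C4 trypomastigotes, 5000/well / Schedule: co-culture of at least 90 h after 3 h attachment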
Hsp70 act – Hsp70 transcriptional activators, primary screen, cell-based, HeLa, Hsp70 promoter luciferase, luminescence, 10 µM; HeLa Hsp70 promoter luciferase reporter; scaled: vehicle 0, proteasome-inhibitor control 100%; activation, % at 10 µM; actives 0.04% (n = 200,000); AID 1203, 2008;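 active = activation above the mean across all tested compounds plus 3 SD, cutoff set per campaign, cut at about 5.5% in these data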;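 also: 100% = MG132 at 30 µM as the positive control and 0% = DMSO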
* marks the source's active call; other numbers are inactive results; · = no result shown. The full list was thinned out, with hits kept by preference.

SMILES	HSF1 inh	L major viab	HSF-1 act	T cruzi inh	Hsp70 act
Cc1ccc2nsnc2c1NC(=O)COc1ccccc1F	-6	3	6	17	0
O=C(CSc1ccc(F)cc1)Nc1ccccc1Br	27	-3	35	-9	0
CC(C)NC(=O)c1ccc(-n2c(=S)[nH]c3ccccc3c2=O)cc1	-6	-4	2	-17	0
CCCn1ncc(CN2CCCC(C(=O)c3cccc(OC(C)C)c3)C2)c1C (stereo not given)	-3	·	-1	55*	·
CCOC(=O)c1cnn(-c2ccc(C(F)(F)F)cn2)c1N	32	9	61*	-6	0
CC(C)(C)n1nnnc1C(c1cccnc1)N1CCN(c2ccccn2)CC1 (stereo not given)	-13	81*	-11	49	0
O=C(N/N=C/c1ccc(Cl)cc1)c1ccc2c(c1)OCO2	36	·	55*	4	·
Cc1nc2ccc(NC(=O)c3cccc(S(=O)(=O)N4CC(C)OC(C)C4)c3)cc2s1 (stereo not given)	-5	98*	8	19	0
O=C(Nc1cc(Cl)ccc1N1CCOCC1)c1ccc(N2CCCCC2)c([N+](=O)[O-])c1	-1	·	4	22	·
CCOC(=O)/C(C#N)=C/c1cc(C)n(-c2ccc(Br)cc2)c1C	0	-4	-14	3	0
O=C(CC1C(=O)NCCN1Cc1cccc(F)c1)NCCCCCN1CCOCC1 (stereo not given)	0	·	-5	-18	·
Oc1ccccc1C1=NN(c2ccccc2)C(c2ccc(F)cc2)C1 (stereo not given)	3	·	-4	30	·
COc1ccc(Cn2nc(C)n(N(C)c3ncc(C(F)(F)F)cc3Cl)c2=O)cc1	-2	99*	-6	-5	0
CCc1ccc(OC(C)C(=O)Nc2ccccc2C(=O)N2CCOCC2)cc1 (stereo not given)	-2	·	-4	-1	·
O=C1N/C(=C/c2ccc(Br)cc2)C(O)=C1C=NCc1ccccc1	21	79*	44	-15	0
Cc1ccsc1C(=O)N/N=C/c1ccc2c(c1)OCO2	13	-2	52*	2	0
Cc1ccc(NS(=O)(=O)c2cccc(C(=O)O)c2)cc1S(=O)(=O)N1CCOCC1	5	57*	3	13	0
O=C(CNC(=O)c1cccs1)NCCN1CCC(Cc2ccccc2)CC1	-1	5	1	-1	0
